# From PMC4470787 (Clinical cancer research : an official journal of the …, 2015)
# “Also recorded” adds a separate entry of the source.
# Experiments:
# [1] = test system: relapsed/refractory acute lymphoblastic leukemia; experiment: Phase I/II study: response and survival with everolimus plus HyperCVAD; format: in vivo, human
# [2] = test system: pS6RP, p4EBP1 (Thr37/46), pAkt (Ser473); format: in vivo, human; details: 5 of 8 tested samples; 24 h after first dose; both 5 mg and 10 mg dose levels
# [3] = test system: mTOR targets (S6RP pS235-S236, S6RP pS240-S244, 4EBP1) and Akt; experiment: Reverse phase protein array; format: in vivo, human
# In short: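 Peripheral blood proteins from 10 patients (3 on 5 mg/day, 7 on 10 mg/day everolimus) were lysed as for western blots, taken before (C1D0) and 24 h after (C1D1) the first dose. The reverse phase protein array probed mTOR pS2448, p70S6K pT389, S6RP pS235-S236 and pS240-S244, 4EBP1 pS65 and pT37-T46, and Akt pS473 and pT308. Phospho/total ratios were compared between days 0 and 1.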
# [4] = Everolimus whole blood pharmacokinetics; format: in vivo, human
# In short: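 Patients with relapsed/refractory ALL took oral everolimus (5 or 10 mg/day, continuous from Cycle 1 Day 0) with HyperCVAD. Whole blood was collected in EDTA tubes 1, 2, 5, 8 and 24 h post-dose on Days 1 and 15 of Cycles 1 and 2 and held at 4°C. Drug levels were measured by validated HPLC-MS/MS with sirolimus internal standard. Cmax, Tmax, t1/2, Ke, CL, AUC0-∞ and V came from non-compartmental analysis.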
# [5] = test system: mTOR-sensitive, inflammation-associated and miR-21 target gene sets; format: in vivo, human
# In short: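 Peripheral blood was sampled from 5 patients before (C1D0) and 24 h after (C1D1) the first oral everolimus dose. RNA was TRIzol-extracted, isopropanol-precipitated and 70% ethanol-washed, accepted at integrity number >7, and amplified/biotinylated via oligo(dT) reverse transcription and T7 transcription with biotin-UTP. It was hybridised to HumanHT-12 v4 bead chips and analysed by gene set enrichment analysis.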
# [6] = test system: patients with relapsed/refractory acute lymphoblastic leukemia
# [7] = test system: patients with relapsed or refractory hematologic malignancies; details: phase I study at UT/MDACC; cited from earlier work
# [8] = 1 of 24 patients, everolimus with HyperCVAD
# [9] = all 24 patients, everolimus with HyperCVAD
# [10] = patients in first salvage, everolimus with HyperCVAD
# [11] = patients in second salvage and beyond, everolimus with HyperCVAD
compound,measurement,setting,value
CO[C@H]1C[C@@H]2CC[C@@H](C)[C@@](O)(O2)C(=O)C(=O)N2CCCC[C@H]2C(=O)O[C@H]([C@H](C)C[C@@H]2CC[C@@H](OCCO)[C@H](OC)C2)CC(=O)[C@H](C)/C=C(\C)[C@@H](O)[C@@H](OC)C(=O)[C@H](C)C[C@H](C)/C=C/C=C/C=C/1C [everolimus],CR without platelet recovery (CRp),[1]; [8],4%
same,CR without recovery of counts (CRi),[1]; [8],4%
same,partial response (PR),"[1]; 2 of 24 patients, everolimus with HyperCVAD",8%
same,response in T-ALL patients,"[1]; 5 of 10 heavily pretreated T-ALL patients, everolimus with HyperCVAD",50%
same,response in B-ALL patients,"[1]; 5 of 13 patients (all CR), everolimus with HyperCVAD",39%
same,complete remission (CR),"[1]; 6 of 24 patients, everolimus with HyperCVAD",25%
same,response (CR/CRp) in first salvage,"[1]; 7 of 11 patients, everolimus with HyperCVAD",64%
same,responses beyond second salvage,"[1]; 10 patients, everolimus with HyperCVAD",no responses
same,median OS,"[1]; B-ALL patients, everolimus with HyperCVAD",23 weeks
same,median OS,"[1]; T-ALL patients, everolimus with HyperCVAD",23 weeks
same,overall response rate (CR+CRp+CRi),[1]; [9],33%
same,response noted (including PR),[1]; [9],41%
same,no detectable MRD at response (multiparametric flow cytometry),[1]; among patients who achieved CR/CRp/CRi,5 of the 8
same,CRi in second salvage,[1]; everolimus with HyperCVAD,1 of 3
same,median EFS,[1]; [10],22 weeks
same,median OS,[1]; [10],29 weeks
same,median EFS,[1]; [11],7 weeks
same,median OS,[1]; [11],15 weeks
same,complete cytogenetic response,[1]; responders with abnormal cytogenetics at diagnosis,3 patients
same,samples with reduced phosphorylation of S6RP (western blot),[2],62%
same,phosphorylation of S6RP pS235-S236 (RPPA),"[3]; 10 patients, 1-sided paired t-test P=0.007",inhibited phosphorylation
same,phosphorylation of S6RP pS240-S244 (RPPA),"[3]; 10 patients, 1-sided paired t-test P=0.01",inhibited phosphorylation
same,"phosphorylation of 4EBP1, Akt, or other proteins",[3]; 24 h after first dose,No significant decreases; also recorded: No statistically significant differences
same,phosphorylation of S6RP at pS235-S236 and pS240-S244 sites,"[3]; everolimus 5 mg/day, RPPA and western blot",sufficiently blocked
same,"degree of inhibition of proteins or phosphorylated forms, 5 mg/day vs 10 mg/day","[3]; including Akt targets cyclin D1, FOXO3A, PRAS40 and Mcl-1",did not differ
same,patients with elevation of PTEN levels by RPPA,[3]; of 10 patients with serial analysis,Five
same,AUC and Cmax at steady state (C1D15 and C2D0) versus literature,[4]; 10-mg/day dose,higher than in previous published studies
same,"trough levels of everolimus, association",[4]; in vivo,not associated with response or toxicity
same,AUC and Cmax between everolimus 5 mg/day and 10 mg/day,[4]; whole blood,dose-proportional
same,expression of mTOR-sensitive genes induced by overexpression of Akt (GSEA),"[5]; 5 patients, C1D0 vs C1D1",significantly reduced
same,"inflammation-associated genes (TNF, EGF, IL-6 induced) (GSEA)","[5]; 5 patients, C1D0 vs C1D1",similarly reduced
same,target genes of miR-21 (GSEA),"[5]; 5 patients, C1D0 vs C1D1",increased
same,patient samples with increased PTEN expression (microarray),[5]; P=0.016,4 of the 5
same,"Cardiac: Pericardial effusion, G1/2","[6]; human, in vivo",0 N (%)
same,"Cardiac: Pericardial effusion, G3/4","[6]; human, in vivo",2 (8) N (%)
same,"Cardiac: Tachycardia, G1/2","[6]; human, in vivo",3 (13) N (%)
same,"Cardiac: Tachycardia, G3/4","[6]; human, in vivo",1 (4) N (%)
same,"Constitutional: Fatigue, G1/2","[6]; human, in vivo",13 (54) N (%)
same,"Constitutional: Fatigue, G3/4","[6]; human, in vivo",0 N (%)
same,"Constitutional: Headache, G1/2","[6]; human, in vivo",6 (25) N (%)
same,"Constitutional: Headache, G3/4","[6]; human, in vivo",4 (17) N (%)
same,"Gastrointestinal: Diarrhea, G1/2","[6]; human, in vivo",8 (33) N (%)
same,"Gastrointestinal: Diarrhea, G3/4","[6]; human, in vivo",2 (8) N (%)
same,"Gastrointestinal: Nausea, G1/2","[6]; human, in vivo",9 (38) N (%)
same,"Gastrointestinal: Nausea, G3/4","[6]; human, in vivo",0 N (%)
same,"Infection (one or more), G1/2","[6]; human, in vivo",0 N (%)
same,"Infection (one or more), G3/4","[6]; human, in vivo",23 (96) N (%)
same,"Metabolic: ALT/AST, G1/2","[6]; human, in vivo",14 (58) N (%)
same,"Metabolic: ALT/AST, G3/4","[6]; human, in vivo",7 (29) N (%)
same,"Metabolic: Bilirubin, G1/2","[6]; human, in vivo",14 (58) N (%)
same,"Metabolic: Bilirubin, G3/4","[6]; human, in vivo",2 (8) N (%)
same,"Metabolic: Hyperglycemia, G1/2","[6]; human, in vivo",7 (29) N (%)
same,"Metabolic: Hyperglycemia, G3/4","[6]; human, in vivo",12 (50) N (%)
same,"Mucositis/stomatitis, G1/2","[6]; human, in vivo",10 (42) N (%)
same,"Mucositis/stomatitis, G3/4","[6]; human, in vivo",3 (13) N (%)
same,"Pulmonary: Dyspnea, G1/2","[6]; human, in vivo",1 (4) N (%)
same,"Pulmonary: Dyspnea, G3/4","[6]; human, in vivo",1 (4) N (%)
same,"Pulmonary: Pleural effusions, G1/2","[6]; human, in vivo",1 (10) N (%)
same,"Pulmonary: Pleural effusions, G3/4","[6]; human, in vivo",2 (8) N (%)
same,"Renal: Renal insufficiency, G1/2","[6]; human, in vivo",0 N (%)
same,"Renal: Renal insufficiency, G3/4","[6]; human, in vivo",4 (17) N (%)
same,"Renal: Urinary retention, G1/2","[6]; human, in vivo",1 (4) N (%)
same,"Renal: Urinary retention, G3/4","[6]; human, in vivo",0 N (%)
same,incidence of grade 3/4 hyperglycemia,"[6]; human, in vivo",50%
same,myelosuppression and neutropenia,"[6]; human, in vivo",occurred in all 24 patients
same,maximum tolerated dose (MTD) of everolimus,"[6]; in combination with HyperCVAD, 3+3 design",5 mg/day
same,DLT at dose level 0,[6]; in vivo,no documented first or second cycle DLT
same,pneumonitis,[6]; in vivo,No documented cases
same,tolerability of single-agent everolimus,[7],well tolerated at a dose of 10 mg daily
